Data as given in article PMC7581536 (Journal of pharmaceutical and biomedical analysis, 2020).

How the values were obtained:
[1] = Pharmacokinetic study of JIB-04 in rats after i.v. and oral administration; assay type: in vivo, rat
Outline: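 Male adult SD rats with jugular vein cannulas. IV: single 5 mg/kg via jugular vein (n=5) as aqueous suspension in 12.5% cremophor EL/12.5% DMSO; blood at 2 min–24 h. Oral: single 15 mg/kg (n=6); blood at 5 min–24 h. Heparinised plasma (4000 rpm, 15 min) held at −80°C. 20 µL plasma precipitated with ACN (5 ng/mL IS, 0.1% acetic acid); UHPLC-MS/MS MRM; non-compartmental analysis per rat.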

[2] = Stability of JIB-04 in rat plasma; assay type: in vitro ADME; settings: for RE (deviation from nominal concentration) / Calculated Concentration Mean ± SD: rat plasma; for Calculated Concentration Mean ± SD: n=6
Outline: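 Blank rat plasma spiked to 0.5, 1, 50 and 800 ng/mL, six replicates per condition. Held 18 h on bench at room temperature, 24 h in auto-sampler tray, or 3 months at −80°C. Freeze-thaw: three cycles of 2–3 h room-temperature thaw and 12–24 h at −80°C. Quantified against a same-day calibration curve; accuracy as RE%, precision as CV%.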

[3] = Stability of stock solutions; assay type: physicochemical; settings: stock solution (DMSO/ACN or ACN), 6 months at −20°C
Outline: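 Test compound stock at 2 mg/mL: 10 mg dissolved in 0.5 mL DMSO, then diluted with ACN. Internal standard stock at 100 µg/mL in ACN. Both kept at −20°C for 6 months.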

[4] = Non-specific binding to plastic centrifuge tubes; assay type: physicochemical; settings: neat solution, water as matrix
KDM5A = settings: secondary targets KDM4D/4B/4A/6B/4C; ref [18], [20]–[21]; cited from earlier work
HIV-1 = settings: T cell lines, via inhibition of SHMT2; ref [23]; cited from earlier work
KDMs = settings: ref [18]–[19]; cited from earlier work
[5] = rats, oral 15 mg/kg, n=6, NCA (apparent)
[6] = auto-sampler (10 °C 24hr), nominal 0.5 ng/mL
[7] = auto-sampler (10 °C 24hr), nominal 1 ng/mL
[8] = auto-sampler (10 °C 24hr), nominal 50 ng/mL
[9] = auto-sampler (10 °C 24hr), nominal 800 ng/mL
[10] = bench top (18hr, RT), nominal 0.5 ng/mL
[11] = bench top (18hr, RT), nominal 1 ng/mL
[12] = bench top (18hr, RT), nominal 50 ng/mL
[13] = bench top (18hr, RT), nominal 800 ng/mL
[14] = long-term (−80 °C, 3 months), nominal 0.5 ng/mL
[15] = long-term (−80 °C, 3 months), nominal 1 ng/mL
[16] = long-term (−80 °C, 3 months), nominal 50 ng/mL
[17] = long-term (−80 °C, 3 months), nominal 800 ng/mL

Clc1ccc(N/N=C(\c2ccccc2)c2ccccn2)nc1 [JIB-04]
concentrations in pharmacokinetic samples ([1]; rat plasma, i.v. and oral samples): 0.002 to 6 µg/mL | plasma concentration ([1]; rats, i.v. 5 mg/kg, after 24 h): 0.003 ± 0.001 µg/mL | plasma concentration ([1]; rats, i.v. 5 mg/kg, at 2 min): 5.27 ± 0.5272 µg/mL | AUC 0→24 ([1]; rats, i.v. 5 mg/kg, n=5, NCA): 3.6616 ± 0.3714 µg·h/mL | AUC 0→inf ([1]; rats, i.v. 5 mg/kg, n=5, NCA): 3.6782 ± 0.369 µg·h/mL | CL ([1]; rats, i.v. 5 mg/kg, n=5, NCA): 1.3707 ± 0.1417 L/h/kg | Half-life ([1]; rats, i.v. 5 mg/kg, n=5, NCA): 3.70 ± 0.5 h | MRT ([1]; rats, i.v. 5 mg/kg, n=5, NCA): 2.6 ± 0.3 h | Vd ([1]; rats, i.v. 5 mg/kg, n=5, NCA): 7.3576 ± 1.5306 L/kg | E/Z ratio in plasma ([1]; rats, i.v. samples, 5 min): 72 | E/Z ratio in plasma ([1]; rats, i.v. samples, 2 h): 27 | E/Z ratio in plasma ([1]; rats, i.v. samples, 24 h): 0.6 | time to reach Cmax (range among subjects) ([1]; rats, oral 15 mg/kg): 0.5 ~ 4 h | oral bioavailability (F) ([1]; rats, oral 15 mg/kg vs i.v. 5 mg/kg): 44.4% | AUC 0→24 ([1]; rats, oral 15 mg/kg, n=6, NCA): 4.8808 ± 1.0153 µg·h/mL | AUC 0→inf ([1]; rats, oral 15 mg/kg, n=6, NCA): 4.9047 ± 1.0197 µg·h/mL | Cmax ([1]; rats, oral 15 mg/kg, n=6, NCA): 0.8127 ± 0.2012 µg/mL | Half-life ([1]; rats, oral 15 mg/kg, n=6, NCA): 3.2 ± 0.2 h | MRT ([1]; rats, oral 15 mg/kg, n=6, NCA): 4.4 ± 0.3 h | Tmax ([1]; rats, oral 15 mg/kg, n=6, NCA): 1.5 ± 1.4 h | CL [1, 5]: 3.2342 ± 0.0763 L/h/kg | Vd [1, 5]: 14.9234 ± 3.6699 L/kg | plasma concentration ([1]; rats, oral 15 mg/kg, within 5 min): 0.1229 ± 0.051 µg/mL | E/Z ratio in plasma ([1]; rats, oral samples, 5 min): 40 | E/Z ratio in plasma ([1]; rats, oral samples, 2 h): 9 | E/Z ratio in plasma ([1]; rats, oral samples, 24 h): 2.3 | RE (deviation from nominal concentration) [2, 6]: −3.2% | Calculated Concentration Mean ± SD [2, 6]: 0.48 ± 0.01 ng/mL | RE (deviation from nominal concentration) [2, 7]: −3.5% | Calculated Concentration Mean ± SD [2, 7]: 0.97 ± 0.06 ng/mL | RE (deviation from nominal concentration) [2, 8]: −2.7% | Calculated Concentration Mean ± SD [2, 8]: 48.6 ± 3.3 ng/mL | RE (deviation from nominal concentration) [2, 9]: −0.1% | Calculated Concentration Mean ± SD [2, 9]: 799.0 ± 17.5 ng/mL | RE (deviation from nominal concentration) [2, 10]: 1.6% | Calculated Concentration Mean ± SD [2, 10]: 0.51 ± 0.02 ng/mL | RE (deviation from nominal concentration) [2, 11]: −6.9% | Calculated Concentration Mean ± SD [2, 11]: 0.93 ± 0.05 ng/mL | RE (deviation from nominal concentration) [2, 12]: −6.4% | Calculated Concentration Mean ± SD [2, 12]: 46.8 ± 0.7 ng/mL | RE (deviation from nominal concentration) [2, 13]: 2.4% | Calculated Concentration Mean ± SD [2, 13]: 819.0 ± 26.0 ng/mL | RE (deviation from nominal concentration) ([2]; freeze and thaw (−80 °C to RT), nominal 0.5 ng/mL): 1.4% | RE (deviation from nominal concentration) ([2]; freeze and thaw (−80 °C to RT), nominal 1 ng/mL): −0.8% | RE (deviation from nominal concentration) ([2]; freeze and thaw (−80 °C to RT), nominal 50 ng/mL): −2.1% | RE (deviation from nominal concentration) ([2]; freeze and thaw (−80 °C to RT), nominal 800 ng/mL): −0.9% | Calculated Concentration Mean ± SD ([2]; freeze and thaw (−80 °C to RT), three cycles, nominal 0.5 ng/mL): 0.51 ± 0.01 ng/mL | Calculated Concentration Mean ± SD ([2]; freeze and thaw (−80 °C to RT), three cycles, nominal 1 ng/mL): 0.99 ± 0.03 ng/mL | Calculated Concentration Mean ± SD ([2]; freeze and thaw (−80 °C to RT), three cycles, nominal 50 ng/mL): 49.0 ± 1.3 ng/mL | Calculated Concentration Mean ± SD ([2]; freeze and thaw (−80 °C to RT), three cycles, nominal 800 ng/mL): 793.0 ± 16.2 ng/mL | RE (deviation from nominal concentration) [2, 14]: −6.7% | Calculated Concentration Mean ± SD [2, 14]: 0.47 ± 0.02 ng/mL | RE (deviation from nominal concentration) [2, 15]: −6.9% | Calculated Concentration Mean ± SD [2, 15]: 0.93 ± 0.05 ng/mL | RE (deviation from nominal concentration) [2, 16]: −5.6% | Calculated Concentration Mean ± SD [2, 16]: 47.2 ± 1.3 ng/mL | RE (deviation from nominal concentration) [2, 17]: −6.9% | Calculated Concentration Mean ± SD [2, 17]: 745.0 ± 20.8 ng/mL | storage stability of plasma samples ([2]; stored at −80 °C for as long as 3 months): without apparent alteration | degradation in rat plasma ([2]; under the experimental conditions (Table 4)): no significant degradation | stability of stock solution [3]: stable | non-specific binding to plastic centrifuge tubes [4]: strongly binding | inhibitory activity against KDM5A (KDM5A): maximal inhibitory activity | block of HIV-1 Tat expression, transactivation, and virus replication (HIV-1): potently and selectively blocks

Clc1ccc(NN=C(c2ccccc2)c2ccccn2)nc1 (single isomer, unassigned) [Z-isomer]
activity against KDMs (KDMs): inactive
